Measured values published in ChEMBL document CHEMBL2311366, “MMP inhibition by barbiturate homodimers” (Bioorg Med Chem Lett, 2013).
Active and inactive are the calls of the source. The calls are words filed in the database; no cut-off is given here.

Key:
[1] = target: T1, Interstitial collagenase (Homo sapiens) (UniProt P03956); assay: Inhibition of human recombinant MMP-1 at 10 uM after 45 mins by fluorogenic assay
T1 sequence (whole entry): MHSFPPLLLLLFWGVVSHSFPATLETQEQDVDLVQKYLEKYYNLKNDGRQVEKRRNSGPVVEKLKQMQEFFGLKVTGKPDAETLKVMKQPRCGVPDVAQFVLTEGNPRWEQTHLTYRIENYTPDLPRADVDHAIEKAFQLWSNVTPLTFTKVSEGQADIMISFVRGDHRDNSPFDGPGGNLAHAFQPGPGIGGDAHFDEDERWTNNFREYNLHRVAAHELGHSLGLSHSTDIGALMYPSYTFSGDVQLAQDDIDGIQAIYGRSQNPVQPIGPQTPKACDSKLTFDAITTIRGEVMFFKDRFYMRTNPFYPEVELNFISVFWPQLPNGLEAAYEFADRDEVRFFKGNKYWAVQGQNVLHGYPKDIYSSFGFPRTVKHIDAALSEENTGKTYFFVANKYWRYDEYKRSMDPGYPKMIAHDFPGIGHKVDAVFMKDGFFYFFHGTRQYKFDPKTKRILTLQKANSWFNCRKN

Neutrophil collagenase = Neutrophil collagenase (Homo sapiens, UniProt P22894); assay: Inhibition of human recombinant MMP-8 after 45 mins by fluorogenic assay
Chain of Neutrophil collagenase (P22894 whole entry): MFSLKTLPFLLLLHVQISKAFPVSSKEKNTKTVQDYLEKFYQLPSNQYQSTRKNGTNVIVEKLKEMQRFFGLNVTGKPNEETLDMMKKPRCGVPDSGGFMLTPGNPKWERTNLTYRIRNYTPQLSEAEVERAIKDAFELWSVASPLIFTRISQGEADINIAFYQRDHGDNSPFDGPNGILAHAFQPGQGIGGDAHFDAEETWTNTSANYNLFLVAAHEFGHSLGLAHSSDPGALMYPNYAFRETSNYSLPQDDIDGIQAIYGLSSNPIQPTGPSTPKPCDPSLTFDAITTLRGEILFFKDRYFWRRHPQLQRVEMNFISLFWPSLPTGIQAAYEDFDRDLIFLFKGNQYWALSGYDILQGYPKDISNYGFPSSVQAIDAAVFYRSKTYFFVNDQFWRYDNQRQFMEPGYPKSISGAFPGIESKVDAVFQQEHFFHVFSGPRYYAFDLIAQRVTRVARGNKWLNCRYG
Method in brief: (§1)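 Human recombinant enzymes in a fluorogenic activity assay. Test concentrations 0.01–10,000 nM, 45 min incubation. IC50 reported as mean SEM of at least three independent experiments.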

Collagenase 3 = Collagenase 3 (Homo sapiens, UniProt P45452); assay: Inhibition of human recombinant MMP-13 after 45 mins by fluorogenic assay; method in brief: as §1
[2] = Metabolic stability in human duodenal fluid assessed as compound remaining at 6 hrs; assay type: ADME; settings: read-out: Stability
Method in brief: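 Incubation at 37 °C in simulated human duodenal fluid. Remaining compound was measured by RP HPLC as a function of time.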

| Structure (SMILES) | inhibition [1] | IC50 (Neutrophil collagenase) [nM] | IC50 (Collagenase 3) [nM] | remaining at 6 h [2] [%] |
| --- | --- | --- | --- | --- |
| O=C1NC(=O)C(c2ccc(Oc3ccccc3)cc2)(N2CCCN(C(=O)CCCCC(=O)N3CCCN(C4(c5ccc(Oc6ccccc6)cc5)C(=O)NC(=O)NC4=O)CC3)CC2)C(=O)N1 | inactive | 60 | 23 | – |
| O=C1NC(=O)C(c2ccc(Oc3ccccc3)cc2)(N2CCCN(C(=O)CCC(=O)N3CCCN(C4(c5ccc(Oc6ccccc6)cc5)C(=O)NC(=O)NC4=O)CC3)CC2)C(=O)N1 | inactive | 44 | 11 | – |
| CCCCCCCCCCCCCC(=O)N1CCCN(C2(c3ccc(Oc4ccccc4)cc3)C(=O)NC(=O)NC2=O)CC1 | inactive | – | – | – |
| O=C1NC(=O)C(c2ccc(Oc3ccccc3)cc2)(N2CCCN(C(=O)CCCCCCCCCCCCC(=O)N3CCCN(C4(c5ccc(Oc6ccccc6)cc5)C(=O)NC(=O)NC4=O)CC3)CC2)C(=O)N1 | inactive | 217 | 70 | – |
| O=C1NC(=O)C(c2ccc(Oc3ccccc3)cc2)(N2CCCN(C(=O)CCCCCCCC(=O)N3CCCN(C4(c5ccc(Oc6ccccc6)cc5)C(=O)NC(=O)NC4=O)CC3)CC2)C(=O)N1 | inactive | 98 | 44 | – |
| O=C1NC(=O)C(c2ccc(Oc3ccccc3)cc2)(N2CCCN(C(=O)c3ccc(C(=O)N4CCCN(C5(c6ccc(Oc7ccccc7)cc6)C(=O)NC(=O)NC5=O)CC4)cc3)CC2)C(=O)N1 | inactive | 46 | 23 | – |
| O=C1NC(=O)C(c2ccc(Oc3ccccc3)cc2)(N2CCCN(C(=O)CCCCCCCCCCCCCCCCCCCCC(=O)N3CCCN(C4(c5ccc(Oc6ccccc6)cc5)C(=O)NC(=O)NC4=O)CC3)CC2)C(=O)N1 | inactive | 162 | 225 | – |
| O=C1NC(=O)C(c2ccc(Oc3ccccc3)cc2)(N2CCCN(C(=O)CCCCCCCCC(=O)N3CCCN(C4(c5ccc(Oc6ccccc6)cc5)C(=O)NC(=O)NC4=O)CC3)CC2)C(=O)N1 | inactive | 91 | 106 | – |
| O=C1NC(=O)C(c2ccc(Oc3ccccc3)cc2)(N2CCCN(C(=O)CCCCCC(=O)N3CCCN(C4(c5ccc(Oc6ccccc6)cc5)C(=O)NC(=O)NC4=O)CC3)CC2)C(=O)N1 | inactive | 117 | 648 | – |
| CCCC(=O)N1CCCN(C2(c3ccc(Oc4ccccc4)cc3)C(=O)NC(=O)NC2=O)CC1 | inactive | – | – | – |
| O=C1NC(=O)C(c2ccc(Oc3ccccc3)cc2)(N2CCCN(C(=O)CCCCCCCCCCCCCCC(=O)N3CCCN(C4(c5ccc(Oc6ccccc6)cc5)C(=O)NC(=O)NC4=O)CC3)CC2)C(=O)N1 | inactive | 282 | 134 | – |
| O=C1NC(=O)C(c2ccc(Oc3ccccc3)cc2)(N2CCCN(C(=O)CCCC(=O)N3CCCN(C4(c5ccc(Oc6ccccc6)cc5)C(=O)NC(=O)NC4=O)CC3)CC2)C(=O)N1 | inactive | 85 | 164 | > 50 |
| O=C1NC(=O)C(c2ccc(Oc3ccccc3)cc2)(N2CCCN(C(=O)CCCCCCCCCCC(=O)N3CCCN(C4(c5ccc(Oc6ccccc6)cc5)C(=O)NC(=O)NC4=O)CC3)CC2)C(=O)N1 | inactive | 125 | 104 | – |
| O=C1NC(=O)C(c2ccc(Oc3ccccc3)cc2)(N2CCCN(C(=O)CCCCCCC(=O)N3CCCN(C4(c5ccc(Oc6ccccc6)cc5)C(=O)NC(=O)NC4=O)CC3)CC2)C(=O)N1 | inactive | 88 | 155 | – |
